In ChEMBL document CHEMBL1123730, “Synthesis and pharmacological evaluation of a new class of 2-(2-aminothiazol-4-yl)-2-hydrazonoacetamido cephalosporins” (J Med Chem, 1987):
Converted amounts (≈) assume the structure as drawn.

Key:
Staphylococcus aureus = test: Geometrical average of minimum inhibitory concentration was determined in isosensitest broth against Staphylococcus; type: functional
Streptococcus = test: Geometrical average of minimum inhibitory concentration was determined in isosensitest broth against Streptococcus; type: functional
[1] = Distribution (50 mg/kg) was determined in lung 5 min after intramuscular administration; type: ADME, organism-based; details: im, read-out: Tissue distribution
Procedure, shortened: (§1)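 Wistar rats (200-250 g, groups of five) given 50 mg/kg in sterile water iv or im; killed at set times, lung, liver and kidney homogenized in 0.1 M pH 7.3 phosphate buffer (tissue:buffer 1:5). Drug assayed by agar diffusion on Nutrient Agar with E. coli ATCC 10536 (37 °C, 18 h); standards in phosphate buffer; detection limit 0.5 μg/mL; mean ± SEM.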

Pseudomonas = test: Geometrical average of minimum bactericidal concentration was determined in isosensitest broth against Pseudomonas; type: functional
Salmonella = test: Geometrical average of minimum inhibitory concentration was determined in isosensitest broth against Salmonella; type: functional
[2] = Geometrical average of minimum inhibitory concentration was determined in isosensitest broth against gram-negative strains.; type: functional
[3] = Serum level was determined at 360 min after intramuscular administration of 50 mg/kg in rats; type: ADME, organism-based; set-up: dose 50 mg/kg, route intramuscular; details: rat, im, read-out: Serum level
Procedure, shortened: (§2)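 Dose 50 mg/kg in sterile water, iv or im, to Wistar rats 200-250 g, five per time point; killed at set intervals, blood centrifuged for serum. Antibiotic measured by agar diffusion on Nutrient Agar with E. coli ATCC 10536 (37 °C, 18 h), standards diluted in serum; detection limit 1 μg/mL. Mean ± SEM of five rats.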

Klebsiella [4] = test: Geometrical average of minimum bactericidal concentration was determined in isosensitest broth against Klebsiella; type: functional
[5] = Distribution (50 mg/kg) was determined in liver 120 min after intravenous administration; type: ADME, organism-based; details: read-out: Tissue distribution; procedure, shortened: as §1
Klebsiella pneumoniae = test: In vivo protective dose was determined in infected swiss mice (120/strain) infected ip with Klebsiella pneumoniae 102 with an inoculum size-0.5 mL of 10 E5 CFU/mL of suspension. Activity in range of 10.47-22.94
[6] = Distribution (50 mg/kg) was determined in lung 30 min after intramuscular administration; type: ADME, organism-based; details: im, read-out: Tissue distribution; procedure, shortened: as §1
Neisseria perflava [7] = test: Geometrical average of minimum inhibitory concentration was determined in isosensitest broth against Neisseria perfl.; type: functional
Escherichia coli [8] = test: Minimum inhibitory concentration against Escherichia coli ISM strain; type: functional
[9] = Distribution (50 mg/kg) was determined in lung 30 min after intravenous administration; type: ADME, organism-based; details: read-out: Tissue distribution; procedure, shortened: as §1
[10] = Serum level was determined at 120 min after an intravenous administration of 50 mg/kg in rats; type: ADME, organism-based; set-up: dose 50 mg/kg, route intravenous; details: rat, read-out: Serum level; procedure, shortened: as §2
Neisseria perflava [11] = test: Geometrical average of minimum bactericidal concentration was determined in isosensitest broth against Neisseria perfl (1); type: functional
Proteus = test: Geometrical average of minimum inhibitory concentration was determined in isosensitest broth against Proteus; type: functional, Proteus sp.
Bacillus = test: Geometrical average of minimum bactericidal concentration was determined in isosensitest broth against Bacillus; type: functional
[12] = Distribution (50 mg/kg) was determined in kidney 15 min after intravenous administration; type: ADME, organism-based; details: read-out: Tissue distribution; procedure, shortened: as §1
Enterobacter = test: Geometrical average of minimum bactericidal concentration was determined in isosensitest broth against Enterobacter; type: functional
Escherichia coli [13] = test: Geometrical average of minimum inhibitory concentration was determined in isosensitest broth against Escherichia coli; type: functional
Sarcina = test: Geometrical average of minimum inhibitory concentration was determined in isosensitest broth against Sarcina; type: functional
Serratia = test: Geometrical average of minimum bactericidal concentration was determined in isosensitest broth against Serratia; type: functional
Klebsiella [14] = test: Geometrical average of minimum inhibitory concentration was determined in isosensitest broth against Klebsiella; type: functional
[15] = Distribution (50 mg/kg) was determined in liver 30 min after intramuscular administration; type: ADME, organism-based; details: im, read-out: Tissue distribution; procedure, shortened: as §1
Staphylococcus = test: Geometrical average of minimum bactericidal concentration was determined in isosensitest broth against Staphylococcus (10); type: functional
[16] = Serum level was determined at 120 min after intramuscular administration of 50 mg/kg in rats; type: ADME, organism-based; set-up: dose 50 mg/kg, route intramuscular; details: rat, im, read-out: Serum level; procedure, shortened: as §2
[17] = Distribution (50 mg/kg) was determined in liver 15 min after intravenous administration; type: ADME, organism-based; details: read-out: Tissue distribution; procedure, shortened: as §1
Alcaligenes = test: Geometrical average of minimum bactericidal concentration was determined in isosensitest broth against Alcaligenes; type: functional

## Cn1nnnc1SCC1=C(C(=O)O)N2C(=O)[C@@H](NC(=O)/C(=N/N)c3csc(N)n3)[C@H]2SC1
Staphylococcus aureus
  MIC: 6.69 µg/mL (≈ 13.5 µM)
Streptococcus
  MIC: 25 µg/mL (≈ 50.3 µM)
[1]
  concentration at 5 min: ≤ 5000 ng/g
Pseudomonas
  MBC: > 100 µg/mL
Salmonella
  MIC: 0.86 µg/mL (≈ 1.73 µM)
[2]
  MIC: 1.74 µg/mL (≈ 3.5 µM)
[3]
  concentration at 6 h: 3430 ng/mL
Klebsiella [4]
  MBC: 2.78 µg/mL (≈ 5.6 µM)
[5]
  concentration at 2 h: ≤ 5000 ng/g
Klebsiella pneumoniae
  ED50: 15.5 mg/kg
[6]
  concentration at 0.5 h: 12200 ng/g
Neisseria perflava [7]
  MIC: < 0.09 µg/mL
Escherichia coli [8]
  MIC: 1.1 µg/mL (≈ 2.22 µM)
[9]
  concentration at 0.5 h: 8970 ng/g
[10]
  concentration at 2 h: 20500 ng/mL
Neisseria perflava [11]
  MBC: < 0.09 µg/mL
Proteus
  MIC: 1.08 µg/mL (≈ 2.17 µM)
Bacillus
  MBC: 50 µg/mL (≈ 101 µM)
[12]
  concentration at 0.25 h: 50600 ng/g
Enterobacter
  MBC: 3.12 µg/mL (≈ 6.28 µM)
Escherichia coli [13]
  MIC: 0.6 µg/mL (≈ 1.21 µM)
Sarcina
  MIC: 1.56 µg/mL (≈ 3.14 µM)
Serratia
  MBC: 3.12 µg/mL (≈ 6.28 µM)
Klebsiella [14]
  MIC: 1.17 µg/mL (≈ 2.36 µM)
[15]
  concentration at 0.5 h: 22100 ng/g
Staphylococcus
  MBC: 11.3 µg/mL (≈ 22.7 µM)
[16]
  concentration at 2 h: 32900 ng/mL
[17]
  concentration at 0.25 h: 25800 ng/g
Alcaligenes
  MBC: 12.5 µg/mL (≈ 25.2 µM)
